Results as given in ChEMBL document CHEMBL1139082, “A potent and orally active HIV-1 integrase inhibitor” (Bioorg Med Chem Lett, 2007).
≈ marks a conversion by molar mass, not a printed value. Values belong to the molecule of their own block, whether it stands above or below them. Calls of active or inactive are those of the source. No cut-off for these calls is given here.

Tests used:
Plasma = assay: Fraction unbound in human plasma after 30 mins by ultracentrifugation method; format: ADME, cell-free; conditions: 0.5 h
In short: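 14C-labelled compound was spiked into human plasma (pH 7.4) at final 1, 5 and 20 µM and incubated 30 min at 37 °C. Ultracentrifugation at 180,000g, 37 °C, overnight (~18 h). Supernatant aliquots were counted by liquid scintillation with quench correction; fu (%) = dpm in protein-free fraction / dpm in original plasma × 100.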

[1] = test system: Human immunodeficiency virus 1; assay: Antiviral activity against HIV1 3B in MT4 cells assessed as decrease in HIV1 p24 core antigen in presence of FBS; format: functional; conditions: Human immunodeficiency virus 1, 3B
In short: (§1)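 MT-4 human T-lymphoid cells infected with HIV-1 IIIb, cultured with increasing inhibitor concentrations; readout is the decrease in p24 core antigen. IC95 is the concentration giving 95% inhibition of viral growth versus control. Line 1 used 10% fetal bovine serum; line 2 used 50% normal human serum. n ≥ 2; lower limit ~7 nM; SD ~2-fold.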

[2] = test system: Human immunodeficiency virus 1; assay: Antiviral activity against HIV1 3B in MT4 cells assessed as decrease in HIV1 p24 core antigen in presence of normal human serum; format: functional; conditions: Human immunodeficiency virus 1, 3B; in short: as §1
[3] = Partition coefficient, log P at pH 7.4; format: physicochemical; conditions: octanol/water
In short: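 Octanol/buffer partition measured by HPLC at each compound's maximum absorbance. Log P = log[(octanol area × octanol dilution)/(buffer area × buffer dilution)].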

[4] = Solubility at pH 7.4 by equilibrium solubility assay; format: physicochemical; conditions: buffer
In short: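 Crystalline drug was suspended in 10 mM sodium phosphate, pH 7.4, and equilibrated at room temperature for 5 days. Aliquots were centrifuged 15,000 rpm for 15 min. Solution concentration was measured by HPLC at days 2 and 5 and taken as solubility.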

[5] = Oral bioavailability in rat at 10 mg/kg; format: ADME, organism-based; conditions: in vivo
In short: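 Sodium salt was ground and given orally to rats at 10 mg/kg as a 1% aqueous methylcellulose solution/suspension. Percent bioavailability was taken after oral administration.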

[6] = Oral bioavailability in dog at 1 mg/kg; format: ADME, organism-based, Canis lupus familiaris; conditions: in vivo
In short: (§2)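 Sodium salt was ground and given orally at 1 mg/kg to dogs and rhesus monkeys as a 0.5% aqueous methylcellulose suspension. Percent bioavailability was taken after oral administration.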

[7] = Oral bioavailability in rhesus monkey at 1 mg/kg; format: ADME, organism-based, Macaca mulatta; conditions: in vivo; in short: as §2
[8] = Half life in rat at 2 mg/kg, iv; format: ADME, organism-based; design: dose 2 mg/kg, route intravenous; conditions: in vivo
In short: (§3)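 Rats received the sodium salt intravenously at 2 mg/kg, dissolved in DMSO. Half-life (h) and clearance (mL/min/kg) were derived after iv administration.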

[9] = Half life in dog at 1 mg/kg, iv; format: ADME, organism-based, Canis lupus familiaris; design: dose 1 mg/kg, route intravenous; conditions: in vivo
In short: (§4)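 Dog and rhesus monkeys were given sodium salt intravenously at 1 mg/kg, dissolved in DMSO. Half-life (h) and clearance (mL/min/kg) were derived from plasma concentrations after iv dosing.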

[10] = Half life in rhesus monkey at 1 mg/kg, iv; format: ADME, organism-based, Macaca mulatta; design: dose 1 mg/kg, route intravenous; conditions: in vivo; in short: as §4
[11] = Clearance in rat at 2 mg/kg, iv; format: ADME, organism-based; design: dose 2 mg/kg, route intravenous; conditions: in vivo; in short: as §3
[12] = Clearance in dog at 1 mg/kg, iv; format: ADME, organism-based, Canis lupus familiaris; design: dose 1 mg/kg, route intravenous; conditions: in vivo; in short: as §4
[13] = Clearance in rhesus monkey at 1 mg/kg, iv; format: ADME, organism-based, Macaca mulatta; design: dose 1 mg/kg, route intravenous; conditions: in vivo; in short: as §4
[14] = test system: Human immunodeficiency virus 1; assay: Antiviral activity against HIV1 with integrase […] mutant; format: functional, organism-based
In short: (§5)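 HIV-1 carrying site-directed integrase mutations (mutations first seen in serial cell-culture passage under integrase inhibitors) tested in cell culture. Activity is expressed as fold loss in efficacy relative to wild-type virus.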

[15] = test system: Human immunodeficiency virus 1; assay: Antiviral activity against HIV1 with integrase V151l mutant; format: functional, organism-based; in short: as §5
[16] = test system: Human immunodeficiency virus 1; assay: Antiviral activity against HIV1 with integrase F121Y mutant; format: functional, organism-based; in short: as §5
[17] = test system: Human immunodeficiency virus 1; assay: Antiviral activity against HIV1 with integrase T125K mutant; format: functional, organism-based; in short: as §5
[18] = test system: Human immunodeficiency virus 1; assay: Antiviral activity against HIV1 with integrase T66l/M154l mutant; format: functional, organism-based; in short: as §5
[19] = test system: Human immunodeficiency virus 1; assay: Antiviral activity against HIV1 with integrase T66l/S153Y mutant; format: functional, organism-based; in short: as §5
[20] = test system: Human immunodeficiency virus 1; assay: Antiviral activity against HIV1 with integrase N155S mutant; format: functional, organism-based; in short: as §5
[21] = target: Human immunodeficiency virus type 1 integrase (Human immunodeficiency virus 1, UniProt Q7ZJM1); assay: Inhibition of HIV1 recombinant integrase catalyzed strand transfer activity
Homo sapiens = organism: Homo sapiens; assay: Protein binding in human plasma by ultrafiltration method; conditions: read-out: PB (converted)

Sequence of Human immunodeficiency virus type 1 integrase (Q7ZJM1 whole entry): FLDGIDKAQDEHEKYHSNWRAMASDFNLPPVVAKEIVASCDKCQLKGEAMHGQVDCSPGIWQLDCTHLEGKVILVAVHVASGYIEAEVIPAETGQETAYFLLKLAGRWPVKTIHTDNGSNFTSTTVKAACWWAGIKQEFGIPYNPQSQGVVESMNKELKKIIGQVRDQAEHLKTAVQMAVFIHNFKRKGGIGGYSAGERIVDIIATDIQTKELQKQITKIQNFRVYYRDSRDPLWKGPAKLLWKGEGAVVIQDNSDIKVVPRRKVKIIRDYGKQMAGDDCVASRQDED

Compound: O=[14C](NCc1ccc(F)cc1)c1nc(N2CCCCS2(=O)=O)c2cccnc2c1O
- Activity (Plasma): 1.5%

Compound: O=C(NCc1ccc(F)cc1)c1nc(N2CCCCS2(=O)=O)c2cccnc2c1O
- IC95 [1]: 15 nM
- IC95 [2]: 102 nM
- logD [3]: 2.1
- Solubility [4]: 0.21 µg/mL (≈ 0.488 µM)
- bioavailability [5]: 41%
- bioavailability [6]: 24%
- bioavailability [7]: 51%
- half-life [8]: 1.2 h
- half-life [9]: 2.9 h
- half-life [10]: 0.7 h
- clearance [11]: 2.8 mL/min/kg
- clearance [12]: 2 mL/min/kg
- clearance [13]: 6.6 mL/min/kg
- Activity [14]: Active
- Activity [15]: Active
- Activity [16]: Active
- Activity [17]: Active
- Activity [18]: Active
- Activity [19]: Active
- Activity [20]: Active

Compound: CNC(=O)c1cc(F)ccc1CNC(=O)c1nc(N2CCCCS2(=O)=O)c2cccnc2c1O
- IC50 [21]: 10 nM
- IC95 [1]: 7 nM
- IC95 [2]: 16 nM
- logD [3]: 1.6
- solubility thermodynamic [4]: 2.3 µg/mL (≈ 4.72 µM)
- bioavailability [5]: 45%
- bioavailability [6]: 65%
- bioavailability [7]: 23%
- half-life [8]: 1.2 h
- half-life [9]: 1.8 h
- half-life [10]: 1.4 h
- clearance [11]: 8.6 mL/min/kg
- clearance [12]: 2.8 mL/min/kg
- clearance [13]: 18.3 mL/min/kg
- Activity [14]: Active
- Activity [15]: Active
- Activity [16]: Active
- Activity [17]: Active
- Activity [18]: Active
- Activity [19]: Active
- Activity [20]: Active
- fraction unbound (Homo sapiens): 0.08

Compound: O=C(NCc1ccc(F)cc1)c1ncc2cccnc2c1O
- IC95 [2]: 5000 nM
- logD [3]: 2.4
- fraction unbound (Homo sapiens): 0.01

Compound: CNS(=O)(=O)c1cc(F)ccc1CNC(=O)c1nc(N2CCCCS2(=O)=O)c2cccnc2c1O
- IC50 [21]: 45 nM
- IC95 [1]: < 8 nM
- IC95 [2]: 125 nM
- logD [3]: 1.9
- fraction unbound (Homo sapiens): 0.01

Compound: CNC(=O)c1cc(F)ccc1CN[14C](=O)c1nc(N2CCCCS2(=O)=O)c2cccnc2c1O
- Activity (Plasma): 15%

Compound: CNC(=O)c1cc(F)ccc1CNC(=O)c1ncc2cccnc2c1O
- IC50 [21]: 51 nM
- IC95 [2]: 1040 nM
- logD [3]: 1.4
- fraction unbound (Homo sapiens): 0.02

Compound: CN(C)S(=O)(=O)c1cc(F)ccc1CNC(=O)c1nc(N2CCCCS2(=O)=O)c2cccnc2c1O
- IC50 [21]: 30 nM
- IC95 [1]: 16 nM
- IC95 [2]: 94 nM
- logD [3]: 1.9
- fraction unbound (Homo sapiens): 0.03

More lines, main results first:

- IC50 [21]: 14 nM
- logD [3]: 1
- fraction unbound (Homo sapiens): 0.06
Compound: CN(C)C(=O)Cc1ccccc1CNC(=O)c1nc(N2CCCCS2(=O)=O)c2cccnc2c1O
- IC95 [1]: 167 nM
- IC95 [2]: 1000 nM

- IC50 [21]: 7 nM
- logD [3]: 1
- fraction unbound (Homo sapiens): 0.08
Compound: CNC(=O)Cc1ccccc1CNC(=O)c1nc(N2CCCCS2(=O)=O)c2cccnc2c1O
- IC95 [1]: 109 nM
- IC95 [2]: 438 nM

- IC50 [21]: 110 nM
- logD [3]: 1
- fraction unbound (Homo sapiens): 0.1
Compound: CN(C)C(=O)c1cc(F)ccc1CNC(=O)c1nc(N2CCCCS2(=O)=O)c2cccnc2c1O
- IC95 [1]: 23 nM
- IC95 [2]: 63 nM

- IC50 [21]: 10 nM
- logD [3]: 1.9
Compound: O=C(NCc1ccccc1)c1nc(N2CCCCS2(=O)=O)c2cccnc2c1O
- IC95 [1]: 125 nM
- IC95 [2]: 1000 nM
